Source: PubChem BioAssay AID602190 (Broad Institute, 2012)
Results filed as inconclusive are left out. Activity calls are given as the source filed them.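 The calls were made as follows: active = compound whose fitted half-maximal concentration, in every repeat run, is at most twice the top dose tested; inconclusive = repeat runs disagree, or a flat or poor curve fit; inactive = every repeat run called inactive.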

Tested on: C. albicans CaCi-2 growth, Alamar Blue fluorescence, 48 h
Test: single-agent growth inhibition of C. albicans CaCi-2, dose response, CaCi-2 strain, plate reader, dry powder (AID 602190)
Settings: not given
Outline: (§1)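 Assay system: Candida albicans strain CaCi-2, a fluconazole-resistant clinical isolate; amount: fungal inoculum at starting OD600 of 0.00015; buffer or medium: RPMI 1640 with MOPS, uridine, glucose; incubation: 48 h static exposure at 37 °C, 2 h Alamar Blue; measure: growth inhibition from lowered fluorescence; signal: Alamar Blue fluorescence reporting fungal metabolic activity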

Row | SMILES | AC50 [µM]
1 | O=C(Nc1nnc(-c2ccc3c(c2)CCCC3)o1)c1ccccc1 | 17.6
2 | Oc1c(C(c2ccccc2Cl)N2CCCCC2)ccc2cccnc12 (stereo unspecified) | 8.88
3 | Oc1c(C(c2ccc(Cl)cc2)N2CCCC2)ccc2cccnc12 (stereo unspecified) | 5.03
4 | O=C(Nc1nc(-c2ccccn2)cs1)c1ccc(Br)s1 | 5.53
5 | CCOC(=O)N1C(=O)C2(CCCCC2)N(c2ccc(C)cc2)C1=S | 4.29
6 | CN1CCN(C(c2ccc(C(F)(F)F)cc2)c2ccc3cccnc3c2O)CC1 (stereo unspecified) | 4.75
7 | O=C(NNC(=S)Nc1ccc(Cl)c(Cl)c1)c1ccccn1 | 13
8 | O=C(Nc1nnc(-c2ccc3c(c2)CCCC3)o1)c1ccc(Cl)cc1Cl | 17.9
9 | Oc1c(CN2CCc3ccccc3C2)cc(Cl)c2cccnc12 | 1.57
10 | O=C(Nc1nc(-c2ccccn2)cs1)c1ccc(Cl)s1 | 6.89
11 | Cc1cc(C)n(-c2nc3ccccc3c(=O)n2OCC#N)n1 | 6.87
12 | Oc1c(CN2CCN(c3ccccc3)CC2)cc(Cl)c2cccnc12 | 2.72
13 | O=C(Oc1c(Cl)cc(Cl)c2cccnc12)c1ccco1 | 0.708
14 | C/C(=N\NC(=O)c1cc2ccccc2cc1O)c1ccccn1 | 6.11

Tested on: not listed separately
Test: as above
Settings: C. albicans CaCi-2 growth, Alamar Blue fluorescence, 48 h; at 26 µM (top of the series)
Outline: as §1

Row | SMILES | activity change, negative = inhibition
15 | NC(=O)c1cccc(C(=O)Nc2nc(-c3ccc4c(c3)CCCC4)cs2)c1 | 4.94% (inactive)
16 | Cc1ccc(C(=O)Nc2nnc(-c3ccccc3)o2)cc1C | -9.38% (inactive)
17 | O=C(Nc1nc(-c2ccccc2)cs1)c1ccc(Br)s1 | -11.8% (inactive)
18 | C=CCNC(=S)N/N=C(\C)c1ccccn1 | -68% (inactive)
19 | O=C(Nc1nc(-c2ccccn2)cs1)c1ccccc1 | 6.07% (inactive)
20 | O=C(Nc1nc(-c2ccc3c(c2)CCCC3)cs1)c1ccccc1 | -18.1% (inactive)
21 | Cc1ccc(-c2nc3c(Cl)cc(Cl)cc3c(=O)n2O)cc1 | -45% (inactive)
